ChEMBL document CHEMBL3351782, “Synthesis and biological evaluation of glaucocalyxin A derivatives as potential anticancer agents” (Eur J Med Chem, 2014)

Columns and labels:
[1] = Antiproliferative activity against human SMMC7721 cells after 48 hrs by MTT assay; format: functional, cell-based; conditions: SMMC-7721, 48 h
Procedure, shortened: (§1)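 Cells were seeded at 3 × 10^3 per well and exposed 24 h later, while growing exponentially, to compounds at final concentrations of 1.25 to 40 for 48 h. MTT (5 mg/mL in PBS) was then added for 6 h. The medium was aspirated, the formazan dissolved in DMSO and absorbance read at 570 nm. Survival is relative to untreated cells; IC50 comes from triplicate wells in at least three independent experiments.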

[2] = Antiproliferative activity against human SGC7901 cells after 48 hrs by MTT assay; format: functional, cell-based; conditions: SGC-7901, 48 h; procedure, shortened: as §1
[3] = Antiproliferative activity against human HL7702 cells after 48 hrs by MTT assay; format: cell-based; conditions: L02, 48 h; procedure, shortened: as §1
A549 = experiment: Antiproliferative activity against human A549 cells after 48 hrs by MTT assay; format: functional, cell-based; conditions: A549, 48 h; procedure, shortened: as §1
[4] = Antiproliferative activity against human HL60 cells after 48 hrs by MTT assay; format: functional, cell-based; conditions: HL-60, 48 h; procedure, shortened: as §1
KB [5] = experiment: Antiproliferative activity against human KB cells after 48 hrs by MTT assay; format: functional, cell-based; procedure, shortened: as §1
B16 = experiment: Antiproliferative activity against mouse B16 cells after 48 hrs by MTT assay; format: functional, cell-based; conditions: B16, 48 h; procedure, shortened: as §1
KB [6] = experiment: Induction of apoptosis in human KB cells assessed as early apoptotic cells level at 10 uM after 48 hrs by Annexin V and propidium iodide staining based flow cytometry (reference value: 7.08%); format: functional
Procedure, shortened: (§2)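 KB cells were plated in 6-well plates at 2.5 × 10^5 cells/mL and treated for 48 h. Adherent and floating cells were pooled, washed twice in PBS and stained with Annexin V and PI in binding buffer for 20 min at room temperature. Samples were read immediately on a FACSCalibur; untreated cells served as control. Values are means ± SE of at least three independent experiments.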

KB [7] = experiment: Induction of apoptosis in human KB cells assessed as late apoptotic cells level at 5 uM after 48 hrs by Annexin V and propidium iodide staining based flow cytometry (reference value: 2.26%); format: functional; procedure, shortened: as §2
KB [8] = experiment: Induction of apoptosis in human KB cells assessed as late apoptotic cells level at 20 uM after 48 hrs by Annexin V and propidium iodide staining based flow cytometry (reference value: 2.26%); format: functional; procedure, shortened: as §2
KB [9] = experiment: Induction of apoptosis in human KB cells assessed as necrotic cells level at 5 uM after 48 hrs by Annexin V and propidium iodide staining based flow cytometry (reference value: 3.23%); format: functional; procedure, shortened: as §2
[10] = Stability in 80% rat plasma assessed as parent compound remaining at 1 uM at 37 degC after 24 hrs by HPLC method; format: ADME, cell-free; conditions: read-out: Stability
Procedure, shortened: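 Thawed rat plasma was diluted to 80% v/v with 0.1 M PBS, pH 7.4. Compound was spiked from DMSO stock (1% v/v DMSO final) and held at 37 °C. Aliquots were quenched with two volumes of acetonitrile and centrifuged at 4 °C, 10,000 g, 10 min. Supernatants were run on HPLC with external standard; the result is percent parent remaining at 24 h, mean ± SD, n = 3.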

KB [11] = experiment: Induction of apoptosis in human KB cells assessed as early apoptotic cells level at 5 uM after 48 hrs by Annexin V and propidium iodide staining based flow cytometry (reference value: 7.08%); format: functional; procedure, shortened: as §2
KB [12] = experiment: Induction of apoptosis in human KB cells assessed as viable cells level at 10 uM after 48 hrs by Annexin V and propidium iodide staining based flow cytometry (reference value: 87.4%); format: functional; procedure, shortened: as §2
KB [13] = experiment: Induction of apoptosis in human KB cells assessed as viable cells level at 5 uM after 48 hrs by Annexin V and propidium iodide staining based flow cytometry (reference value: 87.4%); format: functional; procedure, shortened: as §2
KB [14] = experiment: Induction of apoptosis in human KB cells after 48 hrs by Annexin V and propidium iodide staining based flow cytometry; format: functional, cell-based; procedure, shortened: as §2
KB [15] = experiment: Induction of apoptosis in human KB cells assessed as viable cells level at 20 uM after 48 hrs by Annexin V and propidium iodide staining based flow cytometry (reference value: 87.4%); format: functional; procedure, shortened: as §2
KB [16] = experiment: Induction of apoptosis in human KB cells assessed as early apoptotic cells level at 20 uM after 48 hrs by Annexin V and propidium iodide staining based flow cytometry (reference value: 7.08%); format: functional; procedure, shortened: as §2
[17] = Chemical stability in 10 mM pH 7.4 PBS buffer assessed as parent compound remaining at 1 uM at 37 degC after 24 hrs by HPLC method; format: physicochemical; conditions: read-out: Stability
Procedure, shortened: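 DMSO stock was diluted into pre-warmed 10 mM PBS, pH 7.4, with 1% v/v DMSO final, and incubated at 37 °C. Aliquots were taken at set times and injected directly onto reversed-phase HPLC (ODS column, water + 0.1% TFA eluent, external standard). The result is percent parent remaining after 24 h, mean ± SD, n = 3.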

KB [18] = experiment: Induction of apoptosis in human KB cells assessed as necrotic cells level at 10 uM after 48 hrs by Annexin V and propidium iodide staining based flow cytometry (reference value: 3.23%); format: functional; procedure, shortened: as §2
KB [19] = experiment: Retention time of the compound in human KB cells lysates treated with 500 uM in presence of 10 mM cysteine by LC-HRMS method
KB [20] = experiment: Induction of apoptosis in human KB cells assessed as late apoptotic cells level at 10 uM after 48 hrs by Annexin V and propidium iodide staining based flow cytometry (reference value: 2.26%); format: functional; procedure, shortened: as §2
KB [21] = experiment: Prodrug conversion in human KB cells lysates assessed as formation of cysteine conjugates at 500 uM in presence of 10 mM cysteine by LC-HRMS method; format: ADME, cell-based, Lysate
Procedure, shortened: (§3)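 KB cells (5 × 10^6) were lysed by freeze/thaw. DMSO stock prepared just before use was added to lysate already containing cysteine, with DMSO matched in controls, and incubated at 37 °C. Aliquots taken at 30 min and 1 h were mixed with two volumes of acetonitrile and centrifuged (4 °C, 10,000 g, 10 min). They were analysed by LC-HRMS in positive mode using a water + 0.1% formic acid/methanol gradient.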

KB [22] = experiment: Induction of apoptosis in human KB cells assessed as necrotic cells level at 20 uM after 48 hrs by Annexin V and propidium iodide staining based flow cytometry (reference value: 3.23%); format: functional; procedure, shortened: as §2
KB [23] = experiment: Induction of apoptosis in human KB cells assessed as viable cells level at 10 uM after 48 hrs by Annexin V and propidium iodide staining based flow cytometry (reference value: 84.3%); format: functional; procedure, shortened: as §2
KB [24] = experiment: Induction of apoptosis in human KB cells assessed as necrotic cells level at 40 uM after 48 hrs by Annexin V and propidium iodide staining based flow cytometry (reference value: 3.64%); format: functional; procedure, shortened: as §2
KB [25] = experiment: Induction of apoptosis in human KB cells assessed as viable cells level at 40 uM after 48 hrs by Annexin V and propidium iodide staining based flow cytometry (reference value: 84.3%); format: functional; procedure, shortened: as §2
KB [26] = experiment: Induction of apoptosis in human KB cells assessed as late apoptotic cells level at 20 uM after 48 hrs by Annexin V and propidium iodide staining based flow cytometry (reference value: 4.4%); format: functional; procedure, shortened: as §2
KB [27] = experiment: Induction of apoptosis in human KB cells assessed as late apoptotic cells level at 40 uM after 48 hrs by Annexin V and propidium iodide staining based flow cytometry (reference value: 4.4%); format: functional; procedure, shortened: as §2
KB [28] = experiment: Prodrug conversion in human KB cells lysates assessed as glaucocalyxin A formation at 500 uM in presence of 10 mM cysteine by LC-HRMS method; format: ADME, cell-based, Lysate; procedure, shortened: as §3
KB [29] = experiment: Induction of apoptosis in human KB cells assessed as late apoptotic cells level at 10 uM after 48 hrs by Annexin V and propidium iodide staining based flow cytometry (reference value: 4.4%); format: functional; procedure, shortened: as §2
KB [30] = experiment: Induction of apoptosis in human KB cells assessed as necrotic cells level at 20 uM after 48 hrs by Annexin V and propidium iodide staining based flow cytometry (reference value: 3.64%); format: functional; procedure, shortened: as §2
KB [31] = experiment: Induction of apoptosis in human KB cells assessed as necrotic cells level at 10 uM after 48 hrs by Annexin V and propidium iodide staining based flow cytometry (reference value: 3.64%); format: functional; procedure, shortened: as §2
KB [32] = experiment: Induction of apoptosis in human KB cells assessed as early apoptotic cells level at 40 uM after 48 hrs by Annexin V and propidium iodide staining based flow cytometry (reference value: 7.69%); format: functional; procedure, shortened: as §2
KB [33] = experiment: Induction of apoptosis in human KB cells assessed as viable cells level at 20 uM after 48 hrs by Annexin V and propidium iodide staining based flow cytometry (reference value: 84.3%); format: functional; procedure, shortened: as §2
KB [34] = experiment: Induction of apoptosis in human KB cells assessed as early apoptotic cells level at 10 uM after 48 hrs by Annexin V and propidium iodide staining based flow cytometry (reference value: 7.69%); format: functional; procedure, shortened: as §2
KB [35] = experiment: Induction of apoptosis in human KB cells assessed as early apoptotic cells level at 20 uM after 48 hrs by Annexin V and propidium iodide staining based flow cytometry (reference value: 7.69%); format: functional; procedure, shortened: as §2

Compound	IC50 [1] [µM]	IC50 [2] [µM]	IC50 [3] [µM]	IC50 (A549) [µM]	IC50 [4] [µM]	IC50 (KB [5]) [µM]	IC50 (B16) [µM]	further results
CC1(C)C(=O)CC[C@]2(C)[C@@H]1C[C@@H](O)[C@]13C(=O)C(CNc4ccc(C(=O)O)cc4)[C@H](CC[C@@H]21)[C@H]3O (stereo not given in full)	16.8	22.3	35.4	11.7	10.5	6.13	6.79	
C=C1C(=O)[C@@]23[C@H](O)C[C@@H]4C(C)(C)C(=O)CC[C@@]4(C)[C@@H]2CC[C@@H]1[C@H]3O [GLAUCOCALYXIN A]	8.11	11.7	8.62	7.5	5.52	6.47	4.84	Activity (KB [6]): 14.3%; Activity (KB [7]): 3.69%; Activity (KB [8]): 19%; Activity (KB [9]): 4.95%; remaining at 24 h, 1 µM [10]: 24.2%; Activity (KB [11]): 10.7%; Activity (KB [12]): 76.1%; Activity (KB [13]): 80.6%; Activity (KB [14]): Dose-dependent effect; Activity (KB [15]): 43.9%; Activity (KB [16]): 33.4%; remaining at 24 h, 1 µM [17]: 109%; Activity (KB [18]): 2.69%; Retention_time (KB [19]): 5.75 min; Activity (KB [20]): 6.89%; Retention_time (KB [21]): 2.42 min; Activity (KB [22]): 3.59%
CC1(C)C(=O)CC[C@]2(C)[C@@H]1C[C@@H](O)[C@]13C(=O)C(CNC4CCCCC4)[C@H](CC[C@@H]21)[C@H]3O (stereo not given in full)	15.2	20.7	8.95	11.1	9.35	11.3	5.66	
Cc1cccc(NCC2C(=O)[C@@]34[C@H](O)C[C@@H]5C(C)(C)C(=O)CC[C@@]5(C)[C@@H]3CC[C@@H]2[C@H]4O)c1 (stereo not given in full)	20.7	38.7		28.3	13.5	29.6	14.4	
CC1(C)C(=O)CC[C@]2(C)[C@@H]1C[C@@H](O)[C@]13C(=O)C(CNc4ccc(Br)cc4)[C@H](CC[C@@H]21)[C@H]3O (stereo not given in full)	18.1	25.4		19.2	14.6	6.31	10.9	
CC1(C)C(=O)CC[C@]2(C)[C@@H]1C[C@@H](O)[C@]13C(=O)C(CNc4ccccc4)[C@H](CC[C@@H]21)[C@H]3O (stereo not given in full)	48	32.6		37.2	15.1	31	11.5	
Cc1ccc(NCC2C(=O)[C@@]34[C@H](O)C[C@@H]5C(C)(C)C(=O)CC[C@@]5(C)[C@@H]3CC[C@@H]2[C@H]4O)cc1 (stereo not given in full)	12.2	16.1	21.1	10.6	8.92	7.22	8.54	Activity (KB [23]): 77.9%; Activity (KB [24]): 11.9%; Activity (KB [25]): 49%; Activity (KB [26]): 5.42%; Activity (KB [27]): 15.6%; Drug metabolism (KB [28]): metabolite_detected; Activity (KB [29]): 4.46%; Activity (KB [30]): 4.13%; remaining at 24 h, 1 µM [10]: 86.4%; Activity (KB [31]): 3.19%; Activity (KB [32]): 23.4%; Activity (KB [14]): Dose-dependent effect; remaining at 24 h, 1 µM [17]: 104%; Activity (KB [33]): 69.9%; Activity (KB [34]): 14.5%; Retention_time (KB [21]): 2.52 min; Activity (KB [35]): 20.5%
